{"source": "paper PMC2646753", "about": "(Biochemistry, 2008)", "key": {"[1]": {"target": "T1, wt QacR (Staphylococcus aureus, UniProt P0A0N4)", "T1 sequence (P0A0N4 1-188)": "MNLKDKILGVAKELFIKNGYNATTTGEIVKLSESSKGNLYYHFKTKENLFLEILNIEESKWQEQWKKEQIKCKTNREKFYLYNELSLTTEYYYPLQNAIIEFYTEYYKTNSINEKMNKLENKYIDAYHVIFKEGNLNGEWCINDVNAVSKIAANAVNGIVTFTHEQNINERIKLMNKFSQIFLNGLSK", "experiment": "Isothermal titration calorimetry, wt QacR", "assay_type": "binding"}, "[2]": {"target": "T2, QacR(E57Q) (Staphylococcus aureus, UniProt P0A0N4, E57Q)", "T2 sequence (P0A0N4 1-188 E57Q)": "T1 sequence (P0A0N4 1-188) with E57Q", "experiment": "Isothermal titration calorimetry, QacR", "assay_type": "binding"}, "[3]": {"target": "T3, QacR(E58Q) (Staphylococcus aureus, UniProt P0A0N4, E58Q)", "T3 sequence (P0A0N4 1-188 E58Q)": "T1 sequence (P0A0N4 1-188) with E58Q", "experiment": "Isothermal titration calorimetry, QacR", "assay_type": "binding"}, "[4]": {"target": "T4, QacR(E57Q/E58Q) (Staphylococcus aureus, UniProt P0A0N4, E57Q/E58Q)", "T4 sequence (P0A0N4 1-188 E57Q/E58Q)": "T1 sequence (P0A0N4 1-188) with E57Q, E58Q", "experiment": "Isothermal titration calorimetry, QacR", "assay_type": "binding"}, "[5]": {"target": "T5, QacR(E57A) (Staphylococcus aureus, UniProt P0A0N4, E57A)", "T5 sequence (P0A0N4 1-188 E57A)": "T1 sequence (P0A0N4 1-188) with E57A", "experiment": "Intrinsic tryptophan fluorescence quenching, QacR", "assay_type": "binding"}, "[6]": {"target": "T2, QacR(E57Q)", "experiment": "Intrinsic tryptophan fluorescence quenching, QacR", "assay_type": "binding"}, "[7]": {"target": "T4, QacR(E57Q/E58Q)", "experiment": "Intrinsic tryptophan fluorescence quenching, QacR", "assay_type": "binding"}, "[8]": {"system": "mutant QacR proteins", "experiment": "Intrinsic tryptophan fluorescence quenching, mutant QacR proteins compared to wt", "assay_type": "binding, Staphylococcus aureus", "settings": "all mutant QacR proteins of Table 2 vs wt QacR", "method_in_brief": "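C-terminally His6-tagged QacR variants were expressed in E. coli DH5α, Ni2+-NTA purified, and dialysed into 1 M NaCl, 20 mM Tris-HCl, 5% glycerol, pH 7.5. Kd was derived from quenching of intrinsic tryptophan fluorescence intensity on ligand titration. Ligands came from 2.5 mM stocks in water, diluted in 100 mM NaCl, 15 mM Tris-HCl, 2.5% glycerol, pH 7.5. Each Kd is the mean of three independent experiments.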"}}, "note": "Residue numbers refer to the chain shown, from its start."}
{"smiles": "Cc1cc(N)c2ccccc2[n+]1CCCCCCCCCC[n+]1c(C)cc(N)c2ccccc21", "note": "[Dq, dequalinium]", "values": [{"measurement": "Kd", "setting": "[1]", "result": "1300 ± 300", "unit": "nM"}, {"measurement": "Kd", "setting": "[2]", "result": "1950 ± 180", "unit": "nM"}, {"measurement": "Kd", "setting": "[3]", "result": "2400 ± 200", "unit": "nM"}, {"measurement": "Kd", "setting": "[4]", "result": "5200 ± 3800", "unit": "nM"}, {"measurement": "decrease in binding affinity compared to wt QacR", "setting": "[4]; QacR(E57Q/E58Q) vs wt QacR, ITC", "result": 4, "unit": "fold"}]}
{"smiles": "COc1ccc2cc3[n+](cc2c1OC)CCc1cc2c(cc1-3)OCO2", "note": "[Be, berberine]", "values": [{"measurement": "Kd", "setting": "[5]", "result": "1880 ± 230", "unit": "nM"}, {"measurement": "Kd", "setting": "[6]", "result": "1390 ± 150", "unit": "nM"}, {"measurement": "Kd", "setting": "[7]", "result": "320 ± 150", "unit": "nM"}, {"measurement": "increase in binding affinity compared to wt QacR", "setting": "[7]; QacR(E57Q/E58Q) vs wt QacR", "result": 9, "unit": "fold"}]}
{"smiles": "CN(C)c1ccc(C(=C2C=CC(=[N+](C)C)C=C2)c2ccccc2)cc1", "note": "[MG, malachite green]", "values": [{"measurement": "Kd", "setting": "[5]", "result": "2980 ± 230", "unit": "nM"}, {"measurement": "Kd", "setting": "[6]", "result": "1770 ± 170", "unit": "nM"}, {"measurement": "Kd", "setting": "[7]", "result": "1990 ± 80", "unit": "nM"}, {"measurement": "change in binding affinity of mutant QacR proteins compared to wt QacR", "setting": "[8]", "result": "≤ 2.4", "unit": "fold"}]}
